The test system of assay [1] is 3T3-L1. Put plainly: Adipogenic activity in mouse 3T3L1 cells assessed as increase in triglyceride level after 8 days relative to control. In kind it is functional, cell-based. The method in brief:
(§1)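 3T3L1 fibroblasts grown in DMEM/10% newborn calf serum, 37 °C, 5% CO2. Two days post-confluence, differentiation induced with 2 μg/mL insulin, 1 μM dexamethasone, 125 μM IBMX in DMEM/10% FBS. Medium was then changed every two days to 10% FBS/DMEM plus 2 μg/mL insulin. Compounds added at induction and kept 8 days. Cells lysed by three freeze/thaw cycles; triglyceride measured by enzymatic kit.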

Assay [2] deals with 3T3-L1. Put plainly: Adipogenic activity in mouse 3T3L1 cells assessed as increase in triglyceride level at 3 uM after 8 days relative to control. Type of assay: functional. Summed up: as §1
Assay [3] has as its system 3T3-L1. Put plainly: Adipogenic activity in mouse 3T3L1 cells assessed as increase in triglyceride level at 10 uM after 8 days relative to control. In kind it is functional. Summed up: as §1
For assay [4], the system named is 3T3-L1. As to the kind of experiment: Adipogenic activity in mouse 3T3L1 cells assessed as intracellular lipid droplet accumulation at 10 to 30 uM after 8 days by oil red O staining. In kind it is functional, cell-based. Summed up:
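3T3L1 fibroblasts, differentiation induced 2 days post-confluence with insulin (2 μg/mL), dexamethasone (1 μM), IBMX (125 μM) in 10% FBS/DMEM, then insulin-supplemented 10% FBS/DMEM changed every 2 days. Compounds present from induction. After 8 days of differentiation, cells stained with Oil Red O and photographed.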

Assay [5] concerns 3T3-L1. Put plainly: Adipogenic activity in mouse 3T3L1 cells assessed as upregulation of GLUT4 gene expression at 3 to 30 uM by RT-PCR analysis. In kind it is functional, cell-based. Summed up:
(§2)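 In differentiating 3T3L1 cells (insulin/dexamethasone/IBMX induction, compounds added at induction), total RNA extracted with TRIzol, reverse-transcribed, then quantitative PCR run with mouse primers for GLUT4 or aP2, with β-actin as reference gene.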

Assay [6] has as its system 3T3-L1. As to the kind of experiment: Adipogenic activity in mouse 3T3L1 cells assessed as upregulation of ap2 gene expression at 3 to 30 uM by RT-PCR analysis. Type of assay: functional, cell-based. The method in brief:
as §2

In assay [7] the test system is 3T3-L1. Put plainly: Adipogenic activity in mouse 3T3L1 cells assessed as upregulation of GLUT4 protein expression at 3 to 10 uM by […] analysis. Type of assay: functional, cell-based. Summed up:
(§3)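 Differentiating 3T3L1 cells (insulin/dexamethasone/IBMX induction, compounds added at induction) harvested in RIPA buffer with protease inhibitors. Proteins resolved by SDS-PAGE and blotted onto PVDF. Blots probed with primary antibodies to GLUT4 or aP2 and β-actin, then HRP-conjugated secondary antibodies.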

Assay [8] relates to 3T3-L1. As to the kind of experiment: Adipogenic activity in mouse 3T3L1 cells assessed as upregulation of ap2 protein expression at 3 to 10 uM by […] analysis. In kind it is functional, cell-based. Summed up:
as §3

In assay [9] the test system is 3T3-L1. As to the kind of experiment: Adipogenic activity in mouse 3T3L1 cells assessed as increase in triglyceride level at 30 uM after 8 days relative to control. Type of assay: functional. The method in brief:
as §1

Assay [10] relates to 3T3-L1. Put plainly: Adipogenic activity in mouse 3T3L1 cells assessed as upregulation of GLUT4 protein expression at 3 to 30 uM by […] analysis. In kind it is functional, cell-based. Summed up: as §3
Assay [11] relates to 3T3-L1. Put plainly: Adipogenic activity in mouse 3T3L1 cells assessed as upregulation of ap2 protein expression at 3 to 30 uM by […] analysis. Type of assay: functional, cell-based.
In assay [12] the test system is 3T3-L1. As to the kind of experiment: Adipogenic activity in mouse 3T3L1 cells assessed as increase in triglyceride level at 1 uM after 8 days relative to control. Type of assay: functional. The method in brief: as §1

Among the data in ChEMBL document CHEMBL2034925, “Isoprenylated flavonoid and adipogenesis-promoting constituents of Dodonaea viscosa” (2012) are Activity values, retold here.

Active and inactive are the calls of the source. The calls are words filed in the database; no cut-off is given here.

Regarding `COc1c(-c2ccc(O)cc2)oc2cc(O)cc(O)c2c1=O`, in the assay on 3T3-L1 [1], the outcome was inactive.

`COc1c(-c2ccc(O)c(CCC(C)CO)c2)oc2cc(O)cc(O)c2c1=O` (stereo not drawn) [DODOVISCIN I]: the Activity in the assay with 3T3-L1 [2] stood at 189.6%.

Consider `C=C(C)C(O)Cc1cc(-c2oc3cc(O)c(OC)c(O)c3c(=O)c2OC)cc(CCC(C)CO)c1O` (stereo not drawn) [DODOVISCIN A], for which the figures for the Activity in the assay with 3T3-L1 [2] and with 3T3-L1 [3] were 138.5% and 248.3%, respectively. In addition, the outcome in the assay with 3T3-L1 [4], in the assay with 3T3-L1 [5], with 3T3-L1 [6], in the assay with 3T3-L1 [7] and in the assay with 3T3-L1 [8] was Active.

Turning to `COc1cc(O)c2c(c1)O[C@H](c1cc(O)cc(O)c1)CC2=O` [BLUMEATIN], the figures for the Activity in the assay with 3T3-L1 [2], in the assay on 3T3-L1 [3] and with 3T3-L1 [9] were 121.2%, 161.3% and 219.2%, respectively. The outcome with 3T3-L1 [4], with 3T3-L1 [5], in the assay with 3T3-L1 [6], in the assay with 3T3-L1 [10] and in the assay on 3T3-L1 [11] was Active.

As for `COc1c(O)cc2oc(-c3cc(CC=C(C)C)c(O)c(C[C@H](O)C(C)(C)O)c3)c(OC)c(=O)c2c1O` [DODOVISCIN D], the Activity was 103.2% with 3T3-L1 [2], 117.8% in the assay with 3T3-L1 [3] and 198.2% in the assay on 3T3-L1 [9].

As for `C=C(C)C(O)Cc1cc(-c2oc3cc(O)c(OC)c(O)c3c(=O)c2OC)cc(CC=C(C)C)c1O` (stereo not drawn) [DODOVISCIN B], the Activity with 3T3-L1 [2] is listed as 328.1%.

Take `COc1c(-c2cc(CC=C(C)C)c(O)c(CCC(C)CO)c2)oc2cc(O)cc(O)c2c1=O` (stereo not drawn) [DODOVISCIN H]: the Activity in the assay with 3T3-L1 [2] came out at 263.1%.

As for `COc1c(O)cc2oc(-c3cc(CC=C(C)C)c(O)c(CCC(C)CO)c3)c(OC)c(=O)c2c1O` (stereo not drawn), the Activity in the assay with 3T3-L1 [2] worked out at 233%; in the assay on 3T3-L1 [3] it was 289.8%. Further, the result with 3T3-L1 [4], in the assay on 3T3-L1 [5], in the assay with 3T3-L1 [6], with 3T3-L1 [7] and in the assay with 3T3-L1 [8] was Active.

Take `COc1c(-c2cc(CC=C(C)C)c(O)c(C/C=C(\C)CO)c2)oc2cc(O)cc(O)c2c1=O` [DODOVISCIN E]: the Activity with 3T3-L1 [2] stood at 280.2%.

`COc1c(O)cc2oc(-c3cc(CC=C(C)C)c(O)c(CC=C(C)C)c3)c(OC)c(=O)c2c1O`: in the assay on 3T3-L1 [2], the Activity is 256.2%.

As for `COc1c(O)cc2oc(-c3ccc(O)cc3)c(OC)c(=O)c2c1O`, the outcome in the assay on 3T3-L1 [1] was inactive.

On to `COc1cc(O)c2c(c1)O[C@H](c1ccc(O)cc1)CC2=O` [SAKURANETIN], for which the Activity in the assay on 3T3-L1 [2] is listed as 278.8%; with 3T3-L1 [3], 419.9%; in the assay with 3T3-L1 [9], 459.4%.

As for `CN(CCOc1ccc(CC2SC(=O)NC2=O)cc1)c1ccccn1` (stereo not drawn) [ROSIGLITAZONE], the Activity with 3T3-L1 [12] worked out at 335.6%.

As for `COc1c(-c2cc(CC=C(C)C)c(O)c(CC=C(C)C)c2)oc2cc(O)cc(O)c2c1=O`, the Activity in the assay on 3T3-L1 [2] came out at 169.9%.

In the case of `COc1c(O)cc2oc(-c3cc(CC=C(C)C)c(O)c(C/C=C(\C)CO)c3)c(OC)c(=O)c2c1O` [DODOVISCIN G], the Activity with 3T3-L1 [2] is given as 355.7%.
